Active and inactive are the calls of the source. The rule behind the calls is not given here.
How the values were obtained:
[1] = target: Nitric oxide synthase, inducible (Homo sapiens, UniProt P35228); experiment: Inhibition of cytokine-induced iNOS expressed in human A172 cells assessed as inhibition of NO formation; format: cell-based, A 172
[2] = target: Nitric oxide synthase, inducible (Rattus norvegicus) (UniProt Q06518); experiment: Activity against rat cerebellum iNOS upto 1 uM
[3] = Inhibition of vaccinia virus system-induced human NOS expressed in BSC1 cells; format: cell-based; conditions: bsc-1
BSC-1 [4] = experiment: Selectivity ratio, IC50 for ecNOS/IC50 for iNOS using vaccinia virus-induced system in BSC1 cells; format: cell-based; conditions: Homo sapiens
Summary of the method: (§1)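 For each compound, the IC50 against bcNOS (b/i) or ecNOS (e/i) is divided by the iNOS IC50 from the same BSC-1 vaccinia system.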

BSC-1 [5] = experiment: Selectivity ratio, IC50 for bcNOS/IC50 for iNOS using vaccinia virus-induced system in BSC1 cells; format: cell-based; conditions: Homo sapiens; summary of the method: as §1

Nitric oxide synthase, inducible (Rattus norvegicus), sequence (Q06518 whole entry): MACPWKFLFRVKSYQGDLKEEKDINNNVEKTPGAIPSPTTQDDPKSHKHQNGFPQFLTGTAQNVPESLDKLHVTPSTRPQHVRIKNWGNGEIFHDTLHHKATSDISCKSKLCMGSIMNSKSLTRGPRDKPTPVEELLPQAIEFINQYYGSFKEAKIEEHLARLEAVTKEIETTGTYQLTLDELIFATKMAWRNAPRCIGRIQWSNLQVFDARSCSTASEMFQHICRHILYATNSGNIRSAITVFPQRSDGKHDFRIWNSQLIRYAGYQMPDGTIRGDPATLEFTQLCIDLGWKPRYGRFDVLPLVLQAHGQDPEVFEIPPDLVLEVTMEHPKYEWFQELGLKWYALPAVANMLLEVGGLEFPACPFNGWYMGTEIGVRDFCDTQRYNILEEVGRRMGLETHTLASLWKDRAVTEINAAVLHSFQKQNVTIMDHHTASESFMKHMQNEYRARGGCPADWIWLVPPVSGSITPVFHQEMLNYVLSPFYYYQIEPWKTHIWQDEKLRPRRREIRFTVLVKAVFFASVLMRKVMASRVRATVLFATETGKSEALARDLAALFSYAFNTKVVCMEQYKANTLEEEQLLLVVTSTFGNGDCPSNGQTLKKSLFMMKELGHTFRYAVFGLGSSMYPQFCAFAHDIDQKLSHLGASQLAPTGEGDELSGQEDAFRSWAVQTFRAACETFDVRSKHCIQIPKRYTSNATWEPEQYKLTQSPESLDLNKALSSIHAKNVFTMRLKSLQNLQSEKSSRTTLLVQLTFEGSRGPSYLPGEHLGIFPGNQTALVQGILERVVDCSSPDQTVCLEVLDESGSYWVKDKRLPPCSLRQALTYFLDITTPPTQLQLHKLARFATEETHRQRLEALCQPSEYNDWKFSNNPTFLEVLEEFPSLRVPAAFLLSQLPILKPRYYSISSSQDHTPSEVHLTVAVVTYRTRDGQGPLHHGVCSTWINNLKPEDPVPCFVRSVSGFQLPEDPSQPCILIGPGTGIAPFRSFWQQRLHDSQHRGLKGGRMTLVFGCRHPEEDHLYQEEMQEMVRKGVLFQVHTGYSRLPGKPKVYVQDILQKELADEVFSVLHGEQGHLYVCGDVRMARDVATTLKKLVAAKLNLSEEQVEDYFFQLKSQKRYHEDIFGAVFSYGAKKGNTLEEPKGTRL
Nitric oxide synthase, inducible, sequence (P35228 whole entry): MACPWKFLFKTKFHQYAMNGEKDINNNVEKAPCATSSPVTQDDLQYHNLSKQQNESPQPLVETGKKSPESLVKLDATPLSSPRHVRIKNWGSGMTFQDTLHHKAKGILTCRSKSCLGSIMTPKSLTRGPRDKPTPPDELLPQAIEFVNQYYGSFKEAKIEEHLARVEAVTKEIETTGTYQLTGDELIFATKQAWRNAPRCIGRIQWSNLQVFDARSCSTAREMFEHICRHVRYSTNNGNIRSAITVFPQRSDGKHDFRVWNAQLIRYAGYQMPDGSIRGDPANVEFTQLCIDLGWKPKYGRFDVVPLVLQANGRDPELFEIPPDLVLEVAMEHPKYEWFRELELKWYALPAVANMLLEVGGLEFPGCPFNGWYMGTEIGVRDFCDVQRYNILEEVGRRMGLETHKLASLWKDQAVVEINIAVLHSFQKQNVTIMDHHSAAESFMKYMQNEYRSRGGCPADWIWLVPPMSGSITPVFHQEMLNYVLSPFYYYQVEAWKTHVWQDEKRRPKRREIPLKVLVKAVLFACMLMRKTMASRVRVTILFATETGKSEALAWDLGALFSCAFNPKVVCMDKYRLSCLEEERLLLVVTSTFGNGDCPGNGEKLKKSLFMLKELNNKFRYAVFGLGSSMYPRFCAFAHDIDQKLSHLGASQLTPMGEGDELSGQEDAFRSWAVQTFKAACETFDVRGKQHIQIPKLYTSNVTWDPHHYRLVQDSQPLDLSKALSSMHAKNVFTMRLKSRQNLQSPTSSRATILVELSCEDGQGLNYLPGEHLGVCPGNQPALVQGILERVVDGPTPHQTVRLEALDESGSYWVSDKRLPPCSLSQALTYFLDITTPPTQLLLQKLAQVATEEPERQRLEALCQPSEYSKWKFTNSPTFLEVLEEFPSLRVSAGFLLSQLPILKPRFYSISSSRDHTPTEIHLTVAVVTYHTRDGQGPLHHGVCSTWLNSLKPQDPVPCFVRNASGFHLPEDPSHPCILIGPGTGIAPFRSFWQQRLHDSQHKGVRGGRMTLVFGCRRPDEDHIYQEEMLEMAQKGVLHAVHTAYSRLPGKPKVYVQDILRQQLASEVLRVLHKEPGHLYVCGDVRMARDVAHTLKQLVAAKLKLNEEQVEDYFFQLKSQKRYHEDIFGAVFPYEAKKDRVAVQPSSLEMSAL

| SMILES | IC50 [1] [nM] | Activity [2] | IC50 [3] [nM] | Ratio IC50 (BSC-1 [4]) | Ratio IC50 (BSC-1 [5]) |
| --- | --- | --- | --- | --- | --- |
| O=C(CC1CCCCN1c1cc(-n2ccnc2)ncn1)NCc1ccc2c(c1)OCO2 (stereo not given) | 10 | inactive | 100 | > 1000 | 19 |
| Cc1cc(N2CCCCC2CC(=O)NCc2ccc3c(c2)OCO3)nc(-n2ccnc2)n1 (stereo not given) | 4.1 | inactive | 16 | 1200 | 5 |
| O=C(CC1CCCCN1c1ccnc(-n2ccnc2)n1)NC(c1ccccc1)c1ccccc1 (stereo not given) |  | inactive |  |  |  |
| O=C(CC1CN(C(=O)OCc2ccccc2)CCN1c1ccnc(-n2ccnc2)n1)NCc1ccc2c(c1)OCO2 (stereo not given) | 0.8 | inactive | 18 | 660 | 7 |
| CCOC(=O)CN1CCN(c2ccnc(-n3ccnc3)n2)C(CC(=O)NCc2ccc3c(c2)OCO3)C1 (stereo not given) | 0.93 | inactive | 4.9 | 1700 | 5 |
| CC(C)CCN1CCN(c2ccnc(-n3ccnc3)n2)C(CC(=O)NCc2ccc3c(c2)OCO3)C1 (stereo not given) | 1 | inactive | 10 | 1000 | 6 |
| COc1cccc(CNC(=O)CC2CCCCN2c2ccnc(-n3ccnc3)n2)c1 (stereo not given) | 3.7 | inactive | 230 | > 430 | 4 |
| Cc1cc(N2CCN(Cc3ccccc3)C(CC(=O)NCc3ccc4c(c3)OCO4)C2)nc(-n2ccnc2)n1 (stereo not given) | 25 | inactive | 160 | 350 | 130 |
| O=C(CC1CCCCN1c1ccnc(-n2ccnc2)n1)NCc1ccco1 (stereo not given) | 63 | inactive | 260 | 140 | 13 |
| COc1ccc(NC(=O)CC2CCCCN2c2ccnc(-n3ccnc3)n2)cc1OC (stereo not given) |  | inactive | 1800 |  |  |
| O=C(CC1CN(C(=O)NCc2ccccc2)CCN1c1ccnc(-n2ccnc2)n1)NCc1ccc2c(c1)OCO2 (stereo not given) | 0.96 | inactive | 72 | 490 | 4 |
| CC(=O)N1CCN(c2ccnc(-n3ccnc3)n2)C(CC(=O)NCc2ccc3c(c2)OCO3)C1 (stereo not given) | 1 | inactive | 320 | > 10 | 3 |
| O=C(CC1COCCN1c1ccnc(-n2ccnc2)n1)NCc1ccc2c(c1)OCO2 (stereo not given) | 0.5 | inactive |  |  |  |
| O=C(CC1CCCCN1c1ccnc(-n2ccnc2)n1)NCc1ccccn1 (stereo not given) |  | inactive |  |  |  |
| CS(=O)(=O)Nc1ccc(CNC(=O)CC2CCCCN2c2ccnc(-n3ccnc3)n2)cc1 (stereo not given) |  | inactive | > 1000 |  |  |
| CC(C)OC(=O)N1CCN(c2ccnc(-n3ccnc3)n2)C(CC(=O)NCc2ccc3c(c2)OCO3)C1 (stereo not given) | 1 | inactive | 24 | 800 | 4 |
| O=C(CC1CN(Cc2cccc3ccccc23)CCN1c1ccnc(-n2ccnc2)n1)NCc1ccc2c(c1)OCO2 (stereo not given) | 69 | inactive | 120 | 40 | 7 |
| O=C(CC1CCCCN1c1cc(-c2ccccc2)nc(-n2ccnc2)n1)NCc1ccc2c(c1)OCO2 (stereo not given) | 67 | inactive | 450 | 36 | 4 |
| O=C(CC1CN(S(=O)(=O)c2ccccc2)CCN1c1ccnc(-n2ccnc2)n1)NCc1ccc2c(c1)OCO2 (stereo not given) | 2.7 | inactive | 34 | 1100 | 9 |
| CN(Cc1ccccc1)C(=O)CC1CCCCN1c1ccnc(-n2ccnc2)n1 (stereo not given) |  | inactive |  |  |  |
| COC(=O)N1CCN(c2ccnc(-n3ccnc3)n2)[C@H](CC(=O)NCc2ccc3c(c2)OCO3)C1 | 34 | inactive | > 1000 |  |  |
| O=C(CC1CN(C(=O)c2ccccc2)CCN1c1ccnc(-n2ccnc2)n1)NCc1ccc2c(c1)OCO2 (stereo not given) | 0.5 | inactive | 85 | 220 | 4 |
| O=C(CC1CCCCN1c1cc(-n2ccnc2)nc(-n2ccnc2)n1)NCc1ccc2c(c1)OCO2 (stereo not given) | 35 | inactive | 515 | 130 | 13 |
| O=C(CC1CCCCN1c1ccnc(-n2ccnc2)n1)NCc1ccc(F)cc1 (stereo not given) | 3 | inactive | 210 | 490 | 5 |
| O=C(CC1CCCCN1c1ccnc(-n2ccnc2)n1)NCc1ccc(OC(F)(F)F)cc1 (stereo not given) | 19 | inactive | 140 | 220 | 5 |
| O=C(CC1CN(C(=O)Nc2ccccc2)CCN1c1ccnc(-n2ccnc2)n1)NCc1ccc2c(c1)OCO2 (stereo not given) | 0.87 | inactive | 25 | 350 | 3 |
| O=C(CC1CN(C(=O)c2ccco2)CCN1c1ccnc(-n2ccnc2)n1)NCc1ccc2c(c1)OCO2 (stereo not given) | 0.67 | inactive | 48 | 1000 | 6 |

| SMILES | IC50 [1] [nM] | Activity [2] | IC50 [3] [nM] | Ratio IC50 (BSC-1 [4]) | Ratio IC50 (BSC-1 [5]) |
| --- | --- | --- | --- | --- | --- |
| CNC(=O)CC1CCCCN1c1ccnc(-n2ccnc2)n1 (stereo not given) | > 100 | inactive |  |  |  |
| CN(C)c1cccc2c(S(=O)(=O)N3CCN(c4ccnc(-n5ccnc5)n4)C(CC(=O)NCc4ccc5c(c4)OCO5)C3)cccc12 (stereo not given) | 1.1 | inactive |  |  |  |
| O=C(CC1CCCCN1c1ccnc(-n2ccnc2)n1)NCc1ccc2c(c1)OCO2 (stereo not given) | 0.5 | inactive | 7 | 520 | 5 |
| CNC(=O)N1CCN(c2ccnc(-n3ccnc3)n2)C(CC(=O)NCc2ccc3c(c2)OCO3)C1 (stereo not given) | 1 | inactive | 450 | > 250 | 4 |
| CC(=O)N1CCN(c2cc(C)nc(-n3ccnc3)n2)CC1CC(=O)NCc1ccc2c(c1)OCO2 (stereo not given) | 8.5 | inactive | 340 | > 320 | > 32 |
| NS(=O)(=O)c1ccc(CNC(=O)CC2CCCCN2c2ccnc(-n3ccnc3)n2)cc1 (stereo not given) |  | inactive | > 330 |  |  |
| O=C(CC1CCCCN1c1cccc(-n2ccnc2)c1)NCc1ccc2c(c1)OCO2 (stereo not given) | 77 | inactive |  |  |  |
| O=C(CC1CCCCN1c1ccnc(-n2ccnc2)n1)NCc1ccc(C(F)(F)F)cc1 (stereo not given) | 150 | inactive | 260 | 70 | 3 |
| O=C(CC1CCCCN1c1cc(Cl)nc(-n2ccnc2)n1)NCc1ccc2c(c1)OCO2 (stereo not given) | 0.49 | inactive | 9 | 1100 | 5 |
| O=C(CC1CCCCCN1c1ccnc(-n2ccnc2)n1)NCc1ccc2c(c1)OCO2 (stereo not given) | 2 | inactive |  |  |  |
| CN1CCN(c2ccnc(-n3ccnc3)n2)C(CC(=O)NCc2ccc3c(c2)OCO3)C1 (stereo not given) | 0.48 | inactive | 11 | 1300 | 2 |
| O=C(CC1CCCCN1c1ccnc(-n2ccnc2)n1)NCc1ccc([N+](=O)[O-])cc1 (stereo not given) | 168 | inactive | 940 | 74 | > 10 |
| O=C(CC1CCCCN1c1ccnc(-n2ccnc2)n1)NCc1ccc(Cl)cc1 (stereo not given) |  | inactive | 160 |  |  |
| CS(=O)(=O)c1ccc(CNC(=O)CC2CCCCN2c2ccnc(-n3ccnc3)n2)cc1 (stereo not given) |  | inactive | 940 |  |  |
| Cc1cc(N2CCN(C(=O)C(C)C)[C@@H](CC(=O)NCc3ccc4c(c3)OCO4)C2)nc(-n2ccnc2)n1 | 300 | inactive | > 1000 |  |  |
| Cc1cc(N2CCNC(CC(=O)NCc3ccc4c(c3)OCO4)C2)nc(-n2ccnc2)n1 (stereo not given) | 100 | inactive | > 1000 |  |  |
| Cc1cc(N2CCN(S(C)(=O)=O)C(CC(=O)NCc3ccc4c(c3)OCO4)C2)nc(-n2ccnc2)n1 (stereo not given) | 12 | inactive | > 1000 |  |  |
| Cc1cc(N2CCC[C@H]2C(=O)NCCc2ccc3c(c2)OCO3)nc(-n2ccnc2)n1 | 6400 | inactive |  |  |  |
| Cc1ccc(CNC(=O)CC2CCCCN2c2ccnc(-n3ccnc3)n2)cc1 (stereo not given) |  | inactive | 274 |  |  |
| O=C(CC1CCCCN1c1ccnc(-n2ccnc2)n1)Nc1ccc2c(c1)OCO2 (stereo not given) | > 100 | inactive |  |  |  |
| N#Cc1ccc(CNC(=O)CC2CCCCN2c2ccnc(-n3ccnc3)n2)cc1 (stereo not given) |  | inactive | > 1000 |  |  |
| Nc1ccc(CNC(=O)CC2CCCCN2c2ccnc(-n3ccnc3)n2)cc1 (stereo not given) |  | inactive | 850 |  |  |
| COc1ccccc1CNC(=O)CC1CCCCN1c1ccnc(-n2ccnc2)n1 (stereo not given) |  | inactive | 500 |  |  |
| COc1cc(CNC(=O)CC2CCCCN2c2ccnc(-n3ccnc3)n2)cc(OC)c1OC (stereo not given) | > 100 | inactive |  |  |  |
| COc1ccc(CNC(=O)CC2CCCCN2c2ccnc(-n3ccnc3)n2)cc1 (stereo not given) |  | inactive | 23 |  |  |
| COc1ccc(CNC(=O)CC2CCCCN2c2ccnc(-n3ccnc3)n2)cc1OC (stereo not given) |  | inactive | 110 |  |  |
| O=C(CC1CCCCN1c1ccnc(-n2ccnc2)n1)NCc1ccccc1 (stereo not given) |  | inactive | 440 |  |  |

Source: ChEMBL document CHEMBL1142952, “Design, synthesis, and activity of 2-imidazol-1-ylpyrimidine derived inducible nitric oxide synthase dimerization inhibitors” (J Med Chem, 2007)
